In publication PMC11542020 (Blood Cancer Journal, 2024):
Where two headings read alike, the source gives them in different places.

Key:
[1] = test system: T-ALL PDX (ALL-8); assay: Histopathologic analysis of mouse skull and brain to assess tumor burden; format: in vivo, human; conditions: 10 mg/kg IP Days 0, 7, 14
[2] = test system: 25 T-ALL PDXs; assay: In vivo single mouse trial; design: species or system human; conditions: 25 mg/kg IP Days 0, 7, 14
[3] = ACHM-025 tolerability in naïve immunodeficient mice; format: in vivo, mouse; conditions: 25 mg/kg via IP weekly ×3
[4] = test system: T-ALL PDX (ALL-8); assay: In vivo dose response study, conventional, T-ALL PDX ALL-8 in NSG mice; design: species or system human
[5] = Preliminary tolerability studies in cynomolgus monkeys; format: in vivo, cynomolgus monkey
[6] = test system: ALL-11/EV; assay: In vivo efficacy against ALL-11/EV in mice; design: species or system human; conditions: 25 mg/kg IP Days 0, 7, 14
Summary of the method: (§1)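 Mice engrafted with the patient-derived xenograft were dosed IP and their peripheral blood % human CD45⁺ was monitored. An event was defined as huCD45⁺ >25% in PB. Event-free survival of treated and vehicle cohorts was compared as T-C and T/C. Studies used either n = 6 mice per treatment or single-mouse testing (n = 1).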

[7] = test system: T-ALL PDX (ALL-8); assay: In vivo relapsed/refractory therapy comparison; design: species or system human
[8] = test system: T-ALL PDXs; assay: Ex vivo cytotoxicity assay; format: cell-based, human
Summary of the method: (§2)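 Patient-derived xenograft leukemia cells were cultured ex vivo in AIM V medium at a density optimized for each xenograft (1–5 × 10⁶ cells per mL). ALL-11 cells were lentivirally transduced with AKR1C3 or with empty vector. Viability was read by resazurin or CellTiter-Glo. IC₅₀ was interpolated from nonlinear regression curves, with three biological experiments.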

[9] = Plasma protein binding; format: in vitro ADME; conditions: human
[10] = Plasma protein binding; format: in vitro ADME; conditions: mouse
[11] = ACHM-025 pharmacokinetic analysis of murine plasma; format: in vivo; conditions: female, NSG, mouse, ip, 25 mg/kg, across the dose levels 5, 10, 25 mg/kg IP
[12] = test system: ALL-11/EV; assay: Ex vivo cytotoxicity assay on ALL-11 PDX empty vector; format: cell-based; conditions: Homo sapiens, 48 h
Summary of the method: as §2

[13] = test system: ALL-11/AKR1C3; assay: Ex vivo cytotoxicity assay on ALL-11 PDX overexpressing AKR1C3; format: cell-based; conditions: Homo sapiens, 48 h
Summary of the method: as §2

[14] = ACHM-025 pharmacokinetic analysis of murine brain; format: in vivo; conditions: female, NSG, mouse, intraperitoneal, 25 mg/kg
[15] = test system: B-ALL PDXs; assay: Ex vivo cytotoxicity assay; format: cell-based, human
Summary of the method: as §2

[16] = test system: ALL-11/AKR1C3; assay: In vivo efficacy against ALL-11/AKR1C3 in mice; design: species or system human; conditions: 25 mg/kg IP Days 0, 7, 14
Summary of the method: as §1

[17] = test system: T-ALL PDX (ALL-8); assay: Minimal residual disease; format: in vivo, human; conditions: not within the quantitative range of the assay
[18] = test system: T-ALL PDX (ALL-31); assay: In vivo efficacy, conventional study, T-ALL PDX ALL-31 in NSG mice; design: species or system human; conditions: 25 mg/kg IP Days 0, 7, 14
[19] = test system: T-ALL PDX (ALL-8); assay: In vivo consolidation therapy comparison, ALL-8 in NSG mice; design: species or system human
Summary of the method: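 ALL-8-engrafted mice received test compound 5 mg/kg IP on Days 0 and 7, alone or with Ara-C and 6-mercaptopurine (each 12.5 mg/kg IP, Days 0–4 and 7–11). Comparators were cyclophosphamide (75 mg/kg IP, Days 0 and 7) and vehicle. Human CD45⁺ in PB was tracked over time. At Day 28, or at event for vehicle, PB, BM and spleen were assessed as % huCD45⁺ of mouse CD45⁺ (3 mice).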

[20] = test system: T-ALL PDX (ALL-31); conditions: OBI-3424 2.5 mg/kg, PR-104 200 mg/kg; cited from earlier work
[21] = test system: T-ALL PDX (ALL-8); conditions: OBI-3424 2.5 mg/kg, PR-104 200 mg/kg; cited from earlier work
[22] = ACHM-025 10 mg/kg IP Days 0, 7, 14, nelarabine 125 mg/kg IP Days 0–4, 14–18, alone or combined

CN1CCN(S(=O)(=O)c2cc([N+](=O)[O-])ccc2N(CCOS(C)(=O)=O)CCOS(C)(=O)=O)CC1 [ACHM-025, ((2-((4-methylpiperazin-1-yl)sulfonyl)-4-nitrophenyl)azanediyl)bis(ethane-2,1-diyl) dimethanesulfonate]
leukemic infiltration of the calvarial bone marrow at Day 28 (H&E, TdT) [1]: no observable leukemic infiltration
PDXs that did not reach event during the 250 day monitoring period following the final treatment [2]: 7/25
Tolerability [3]: well tolerated
ORM ([4]; 10 mg/kg IP Days 0, 7, 14): MCRs
ORM ([4]; 15 mg/kg IP Days 0, 7, 14): MCRs
ORM ([4]; 25 mg/kg IP Days 0, 7, 14): MCRs
mice with no detectable human leukemia cells in the PB at 250 days after the last treatment ([4]; 25 mg/kg IP Days 0, 7, 14): 5 out of 6
human leukemia cells in the PB, BM, spleen, kidney or liver at Day 28 ([4]; any of the three doses (10, 15 or 25 mg/kg)): no detectable human leukemia cells
single dose-limiting toxicity ([5]; 0.6 mg/kg): neutropenia
all other hematological, clinical chemistry, urinalysis and histopathology parameters ([5]; 2.0 mg/kg, the highest dose tested): within normal range
well tolerated doses ([5]; preliminary studies): ≤ 0.5 mg/kg
Treated EFS [6]: 49.1 days
human leukemia cells in the BM at Day 28 by flow cytometry [7]: no detectable human leukemia cells
EFS (median event free survival) [7, 22]: 207 days
ORM [7, 22]: MCRs
T-C [7, 22]: 198 days
T/C [7, 22]: 22.5 days
IC50 ([8]; Homo sapiens, 48 h, read-out: Median IC50, median of 6 T-ALL PDXs, 48 h): 0.029 µM
fraction unbound at 5 µmol/L [9]: 0.646
fraction unbound at 5 µmol/L [10]: 0.569
Cmax ([11]; Cmax): 1.6 to 9.3 µM
AUC(0-inf) ([11]; total plasma exposure (AUC0-inf)): 500 to 3300 nM·h
IC50 [12]: 1.26 µM
IC50 [13]: 0.0131 µM
concentration at 0.25 h [14]: 0.14 µM
IC50 ([15]; Homo sapiens, 48 h, read-out: Median IC50, median of 6 B-ALL PDXs, 48 h): 0.84 µM
Treated EFS [16]: 104 days
MRD in BM samples at Day 28 (PCR-based assay) [17]: MRD positive
Median EFS [18]: > 332 days
human leukemia cells in the murine peripheral blood (PB) [18]: < 1%
mice that did not relapse over the >300-day observation period following the last treatment [18]: 3 out of 5
time for which human leukemia cells in PB <1% was maintained [18]: 10 consecutive weeks
human leukemia levels in the PB, BM and spleen at Day 28 ([19]; ACHM-025 5 mg/kg IP Days 0, 7): undetectable levels
human leukemia cells in the murine PB ([19]; ACHM-025 5 mg/kg IP Days 0, 7, for six consecutive weeks): < 1%

COc1nc(N)nc2c1ncn2[C@@H]1O[C@H](CO)[C@@H](O)[C@@H]1O [Nelarabine, nelarabine, reference compound]
EFS (median event free survival) [7, 22]: 28.4 days
T-C [7, 22]: 19.1 days
T/C [7, 22]: 3.1 days
human leukemia levels in the PB, BM or spleen at Day 28 ([7]; nelarabine 125 mg/kg IP Days 0–4, 14–18): did not significantly decrease

CS(=O)(=O)OCCN(CCBr)c1c(C(=O)NCCO)cc([N+](=O)[O-])cc1[N+](=O)[O-] [PR-104A, reference compound]
IC50 ([8]; read-out: Median IC50, median of T-ALL PDXs): 1.8 µM
IC50 ([15]; read-out: Median IC50, median of B-ALL PDXs): 26.6 µM

CS(=O)(=O)OCCN(CCBr)c1c(C(=O)NCCOP(=O)(O)O)cc([N+](=O)[O-])cc1[N+](=O)[O-] [PR-104]
delay of leukemia progression [20]: 44.4 days
delay of leukemia progression [21]: 54.3 days
